ChEMBL document CHEMBL1127320, “Dual-action cephalosporins incorporating a 3'-tertiary-amine-linked quinolone” (J Med Chem, 1994)
Values after ≈ are worked out from the molar mass of the structure shown.

Experiments:
Citrobacter freundii = experiment: In vitro minimum inhibitory concentration was measured against Citrobacter freundii BS-16 (beta lactamase producer) strain.; format: functional
Summary of the method: (§1)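 MICs were determined by agar dilution with 2-fold dilutions giving final 128–0.0156 µg/mL, extended to 0.000977 µg/mL where needed. Streptococci were tested on brain heart infusion agar plus 20 units/mL catalase, Proteus on Mueller-Hinton with 3% agar, and others on Mueller-Hinton agar. Inocula were 100-fold-diluted overnight cultures, about 3 × 10^4 CFU/spot, read after overnight incubation at 36 °C.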

Escherichia coli [1] = experiment: In vitro minimum inhibitory concentration was measured against Escherichia coli 257 strain.; format: functional
Summary of the method: (§2)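 Streptococci were tested on brain heart infusion agar plus 20 units/mL catalase, Proteus on Mueller-Hinton with 3% agar, and others on Mueller-Hinton agar. Inocula were 100-fold-diluted overnight cultures, about 3 × 10^4 CFU/spot, read after overnight incubation at 36 °C.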

Escherichia coli [2] = experiment: In vitro minimum inhibitory concentration was measured against Escherichia coli ATCC 25922 strain.; format: functional; summary of the method: as §2
Escherichia coli [3] = experiment: In vitro minimum inhibitory concentration was measured against Escherichia coli TEM-1 (Beta lactamase producer) strain.; format: functional; summary of the method: as §2
Enterobacter cloacae = experiment: Bacterial challenge for systemic murine infection against Enterobacter cloacae 5699; format: functional
Summary of the method: (§3)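 Mouse protection test in CD1 Swiss albino mice (18-20 g). Mice were infected intraperitoneally with 0.5 mL of diluted bacterial suspension. A single subcutaneous dose at the dorsal neck base was given within 5 min, with doses from 250 to 0.05 mg/kg. Six mice per group were used. ED50 was obtained by the Reed-Muench method.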

Klebsiella pneumoniae = experiment: In vitro minimum inhibitory concentration was measured against Klebsiella pneumoniae A strain.; format: functional; summary of the method: as §2
Micrococcus luteus = experiment: In vitro minimum inhibitory concentration was measured against Micrococcus luteus ATCC 9341 strain.; format: functional; summary of the method: as §2
[4] = biological target: T1, Penicillin-binding protein 1A (Escherichia coli K-12) (UniProt P02918); experiment: Affinity for penicillin binding protein 1a of Escherichia coli UB1005 (DC0) was evaluated.; parameters: unit not given here
T1 sequence (whole entry): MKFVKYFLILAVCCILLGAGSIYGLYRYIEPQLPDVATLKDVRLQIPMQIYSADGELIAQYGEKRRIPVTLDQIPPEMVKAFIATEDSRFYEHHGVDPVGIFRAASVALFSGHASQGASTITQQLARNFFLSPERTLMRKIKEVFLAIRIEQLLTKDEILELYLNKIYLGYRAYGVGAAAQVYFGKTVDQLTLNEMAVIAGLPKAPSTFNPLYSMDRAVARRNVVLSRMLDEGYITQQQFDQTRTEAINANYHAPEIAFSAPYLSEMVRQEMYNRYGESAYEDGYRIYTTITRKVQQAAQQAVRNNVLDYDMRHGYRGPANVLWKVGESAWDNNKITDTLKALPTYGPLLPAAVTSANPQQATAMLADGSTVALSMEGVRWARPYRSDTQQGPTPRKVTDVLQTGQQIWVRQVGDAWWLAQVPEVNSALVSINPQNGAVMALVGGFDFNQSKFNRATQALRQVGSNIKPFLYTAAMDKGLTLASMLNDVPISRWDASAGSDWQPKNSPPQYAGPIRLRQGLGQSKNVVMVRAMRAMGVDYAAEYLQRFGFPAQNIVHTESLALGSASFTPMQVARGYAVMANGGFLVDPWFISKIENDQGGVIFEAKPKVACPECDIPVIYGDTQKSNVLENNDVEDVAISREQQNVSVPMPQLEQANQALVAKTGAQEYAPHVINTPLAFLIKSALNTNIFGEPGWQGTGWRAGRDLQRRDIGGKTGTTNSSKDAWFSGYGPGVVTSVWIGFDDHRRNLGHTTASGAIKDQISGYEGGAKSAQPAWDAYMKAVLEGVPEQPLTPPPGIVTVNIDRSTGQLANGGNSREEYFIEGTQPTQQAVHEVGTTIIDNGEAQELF
Summary of the method: (§4)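 Solubilised membranes from sonicated E. coli UB1005 served as the binding-protein source. Binding was read as inhibition of [14C]penicillin G binding.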

[5] = biological target: T2, Penicillin-binding protein 1B (Escherichia coli K-12) (UniProt P02919); experiment: Affinity for penicillin binding protein 1b of Escherichia coli UB1005 (DC0) was evaluated.; parameters: unit not given here; summary of the method: as §4
T2 sequence (whole entry): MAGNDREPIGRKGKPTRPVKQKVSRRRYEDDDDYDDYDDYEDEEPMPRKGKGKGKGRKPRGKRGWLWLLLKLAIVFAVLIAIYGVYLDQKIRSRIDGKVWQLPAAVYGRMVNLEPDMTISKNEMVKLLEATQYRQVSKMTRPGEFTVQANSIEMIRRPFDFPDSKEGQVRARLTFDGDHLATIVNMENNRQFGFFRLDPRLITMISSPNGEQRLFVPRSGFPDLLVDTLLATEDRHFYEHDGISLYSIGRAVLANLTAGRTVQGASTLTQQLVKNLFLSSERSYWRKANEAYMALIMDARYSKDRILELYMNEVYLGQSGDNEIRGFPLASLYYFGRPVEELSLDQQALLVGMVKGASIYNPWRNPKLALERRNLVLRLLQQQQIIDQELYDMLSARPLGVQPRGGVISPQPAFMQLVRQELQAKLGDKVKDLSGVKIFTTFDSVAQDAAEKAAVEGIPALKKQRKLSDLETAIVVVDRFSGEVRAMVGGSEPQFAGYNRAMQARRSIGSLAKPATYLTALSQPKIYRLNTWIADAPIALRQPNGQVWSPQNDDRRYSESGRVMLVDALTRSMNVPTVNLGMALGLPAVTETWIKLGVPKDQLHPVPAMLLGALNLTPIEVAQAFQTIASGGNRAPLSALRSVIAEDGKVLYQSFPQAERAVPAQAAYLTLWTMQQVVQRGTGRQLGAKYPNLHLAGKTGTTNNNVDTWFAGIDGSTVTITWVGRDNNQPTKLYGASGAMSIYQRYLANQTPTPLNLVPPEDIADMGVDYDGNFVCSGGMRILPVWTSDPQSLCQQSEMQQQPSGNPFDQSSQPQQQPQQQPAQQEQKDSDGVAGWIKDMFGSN

Pseudomonas aeruginosa [6] = experiment: In vitro minimum inhibitory concentration was measured against Pseudomonas aeruginosa 18S/H strain.; format: functional; summary of the method: as §2
Proteus vulgaris = experiment: In vitro minimum inhibitory concentration was measured against Proteus vulgaris 1028BC (beta lactamase producer) strain.; format: functional; summary of the method: as §2
Pseudomonas aeruginosa [7] = experiment: Bacterial challenge for systemic murine infection against Pseudomonas aeruginosa 8780; format: functional
Summary of the method: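 Mouse protection test in CD1 Swiss albino mice (18-20 g) infected intraperitoneally with 0.5 mL of diluted bacterial suspension. Subcutaneous doses (250 to 0.05 mg/kg) were given immediately after infection and again 3 h later. Six mice per group were used. ED50 was obtained by the Reed-Muench method.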

Serratia marcescens [8] = experiment: In vitro minimum inhibitory concentration was measured against Serratia marcescens 1071(beta lactamase producer) strain.; format: functional; summary of the method: as §2
Staphylococcus aureus = experiment: Bacterial challenge for systemic murine infection against Staphylococcus aureus Smith; format: functional
Streptococcus pneumoniae = experiment: Bacterial challenge for systemic murine infection against Streptococcus pneumoniae 6301; format: functional
Serratia marcescens [9] = experiment: Bacterial challenge for systemic murine infection against Serratia marcescens SM; format: functional; summary of the method: as §3
Escherichia coli [10] = experiment: Minimum inhibitory concentration for DC2, a permeability mutant; summary of the method: as §1
Escherichia coli [11] = experiment: Minimum inhibitory concentration against E. coli UB1005 (DC0)

SMILES	MIC (Citrobacter freundii)	MIC (Escherichia coli [1])	MIC (Escherichia coli [2])	MIC (Escherichia coli [3])	LD50 (Enterobacter cloacae)	MIC (Klebsiella pneumoniae)	MIC (Micrococcus luteus)	Binding affinity [4]	Binding affinity [5]	MIC (Pseudomonas aeruginosa [6])	MIC (Proteus vulgaris)	LD50 (Pseudomonas aeruginosa [7])	MIC (Serratia marcescens [8])	LD50 (Staphylococcus aureus)	LD50 (Streptococcus pneumoniae)	LD50 (Serratia marcescens [9])	MIC (Escherichia coli [10])	MIC (Escherichia coli [11])
CO/N=C(\C(=O)N[C@@H]1C(=O)N2C(C(=O)O)=C(CN3CCN(c4cc5c(cc4F)c(=O)c(C(=O)O)cn5C4CC4)CC3)CS[C@H]12)c1csc(N)n1	0.125 µg/mL (≈ 0.172 µM)	0.125 µg/mL (≈ 0.172 µM)	0.125 µg/mL (≈ 0.172 µM)	0.25 µg/mL (≈ 0.344 µM)	7055	1 µg/mL (≈ 1.38 µM)	0.125 µg/mL (≈ 0.172 µM)	> 100	> 100	2 µg/mL (≈ 2.75 µM)	0.25 µg/mL (≈ 0.344 µM)	>10000	1 µg/mL (≈ 1.38 µM)	>8	>10000	27	0.063 µg/mL (≈ 0.0867 µM)	1 µg/mL (≈ 1.38 µM)
CO/N=C(\C(=O)N[C@@H]1C(=O)N2C(C(=O)O)=C(COC(C)=O)CS[C@H]12)c1csc(N)n1 [CEFOTAXIME]	32 µg/mL (≈ 70.3 µM)	0.031 µg/mL (≈ 0.0681 µM)	0.063 µg/mL (≈ 0.138 µM)	0.063 µg/mL (≈ 0.138 µM)	50	0.031 µg/mL (≈ 0.0681 µM)	0.031 µg/mL (≈ 0.0681 µM)	0.1	0.5	128 µg/mL (≈ 281 µM)	> 128 µg/mL	>250	32 µg/mL (≈ 70.3 µM)	6	69	<25	< 0.016 µg/mL	0.031 µg/mL (≈ 0.0681 µM)
